Measured values from different studies.
Compare with care: the assays were run in different laboratories.
Target: G protein-coupled receptor kinase 4 (GRK4, Homo sapiens, UniProt P32298)

Cc1nn(C)cc1-c1nc2c(N3CCN(Cc4ccc(Cl)cc4)CC3)c(Cl)cnc2[nH]1
remaining binding (binding, competition with immobilised ligand; 1 µM): 41%

O=c1[nH]c2ccccc2n1C1CCN(Cc2ccc(-c3[nH]c4cc5ncnc5cc4nc3-c3ccccc3)cc2)CC1
remaining signal (cell-free assay; 0.5 µM): 104%

N#CC1(c2ccccn2)CCN(Cc2cc(C(=O)O)c(=O)n3ccccc23)CC1
remaining binding (cell-free assay, competition with immobilised ligand; 1 µM): 68%

Cn1cc(-c2cc(F)cc(N3CCn4c(cc5c4CCCC5)C3=O)c2CO)cc(Nc2ccc(N3CCN(C4COC4)CC3)cn2)c1=O
inhibition (enzyme activity, inhibitor; 0.1 µM): 12%

CC(C)(C)c1cc(C=C(C#N)C#N)cc(Br)c1O
remaining activity (enzyme activity, inhibitor; 0.5 µM): 101%

Nc1ncc(-c2nc(N3CCOCC3)nc(N3CCOCC3)n2)c(C(F)F)n1
remaining binding (binding, competition with immobilised ligand; 10 µM): 74%

COc1ncccc1-c1cnn2ccc(N3CCN(C(=O)OC(C)C)CC3)nc12
remaining binding (binding, competition with immobilised ligand; 1 µM): 70%

Cn1cncc1[C@@](O)(COc1ccc(C#N)cc1-c1ccc(OC(F)(F)F)cc1)c1ccc(C#N)cc1
remaining binding (cell-free assay, competition with immobilised ligand; 1 µM): 56%

Cn1cc(-c2cccc(N3CCc4c(sc5c4CC(C)(C)C5)C3=O)c2CO)cc(Nc2ccncn2)c1=O
inhibition (enzyme activity, inhibitor; 1 µM): -4%
